Assay results taken from ChEMBL document CHEMBL3864165, “Design, synthesis, and AChE inhibitory activity of new benzothiazole-piperazines” (Bioorg Med Chem Lett, 2016).

What was measured:
[1] = molecular target: Acetylcholinesterase (Electrophorus electricus) (UniProt O42275); test: Inhibition of electric eel AChE at 10^-6 M preincubated for 15 mins followed by acetylthiocholine iodide substrate addition measured for 5 mins by Ellman's spectrophotometric method relative to control
Acetylcholinesterase [2] = molecular target: T1, Acetylcholinesterase (Electrophorus electricus, UniProt O42275); test: Inhibition of electric eel AChE preincubated for 15 mins followed by acetylthiocholine iodide substrate addition measured for 5 mins by Ellman's spectrophotometric method
T1 sequence (O42275 whole entry): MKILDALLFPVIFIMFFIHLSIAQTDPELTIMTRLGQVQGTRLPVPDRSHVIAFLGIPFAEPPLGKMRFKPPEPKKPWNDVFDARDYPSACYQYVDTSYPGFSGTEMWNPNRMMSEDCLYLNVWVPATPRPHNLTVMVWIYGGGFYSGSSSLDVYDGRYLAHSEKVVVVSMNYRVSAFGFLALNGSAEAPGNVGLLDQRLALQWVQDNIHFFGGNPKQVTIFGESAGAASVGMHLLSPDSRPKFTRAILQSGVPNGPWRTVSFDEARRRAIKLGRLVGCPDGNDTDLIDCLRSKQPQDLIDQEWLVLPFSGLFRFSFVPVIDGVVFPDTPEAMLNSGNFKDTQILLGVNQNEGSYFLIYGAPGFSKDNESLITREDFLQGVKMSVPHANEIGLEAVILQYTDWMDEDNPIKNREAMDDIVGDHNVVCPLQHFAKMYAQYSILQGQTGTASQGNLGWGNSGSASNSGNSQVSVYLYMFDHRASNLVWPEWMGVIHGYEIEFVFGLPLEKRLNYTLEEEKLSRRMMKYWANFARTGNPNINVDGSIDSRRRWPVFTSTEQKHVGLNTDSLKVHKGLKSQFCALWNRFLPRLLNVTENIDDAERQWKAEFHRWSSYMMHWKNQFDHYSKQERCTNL

[3] = Cytotoxicity against mouse NIH/3T3 cells after 24 hrs by MTT assay
Salmonella typhimurium [4] = test: Genotoxicity in Salmonella typhimurium TA100 assessed as increase in number of revertants at 0.156 mg/ml in absence of aroclor-1254-induced Sprague-Dawley rat liver S9 fraction by Ames-MPF assay relative to control; assay type: toxicity, organism-based; conditions: salmonella enterica subsp. enterica serovar typhimurium
How it was run: (§1)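 Ames MPF microplate fluctuation format, run with and without S9 metabolic activation. The read-out is the count of positive (revertant) wells. A run is accepted only when positive controls give more than 25 positive wells and negative controls give fewer than eight.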

Salmonella typhimurium [5] = test: Genotoxicity in Salmonella typhimurium TA98 assessed as increase in number of revertants at 2.5 mg/ml in absence of aroclor-1254-induced Sprague-Dawley rat liver S9 fraction by Ames-MPF assay relative to control; assay type: toxicity, organism-based; conditions: salmonella enterica subsp. enterica serovar typhimurium; how it was run: as §1
Salmonella typhimurium [6] = test: Genotoxicity in Salmonella typhimurium TA100 assessed as increase in number of revertants at 0.625 mg/ml in presence of aroclor-1254-induced Sprague-Dawley rat liver S9 fraction by Ames-MPF assay relative to control; assay type: toxicity, organism-based; conditions: salmonella enterica subsp. enterica serovar typhimurium; how it was run: as §1
Salmonella typhimurium [7] = test: Genotoxicity in Salmonella typhimurium TA98 assessed as increase in number of revertants at 0.625 mg/ml in presence of aroclor-1254-induced Sprague-Dawley rat liver S9 fraction by Ames-MPF assay relative to control; assay type: toxicity, organism-based; conditions: salmonella enterica subsp. enterica serovar typhimurium; how it was run: as §1
Salmonella typhimurium [8] = test: Genotoxicity in Salmonella typhimurium TA98 assessed as increase in number of revertants at 0.3125 mg/ml in absence of aroclor-1254-induced Sprague-Dawley rat liver S9 fraction by Ames-MPF assay relative to control; assay type: toxicity, organism-based; conditions: salmonella enterica subsp. enterica serovar typhimurium; how it was run: as §1
Salmonella typhimurium [9] = test: Genotoxicity in Salmonella typhimurium TA100 assessed as increase in number of revertants at 5 mg/ml in absence of aroclor-1254-induced Sprague-Dawley rat liver S9 fraction by Ames-MPF assay relative to control; assay type: toxicity, organism-based; conditions: salmonella enterica subsp. enterica serovar typhimurium; how it was run: as §1
Salmonella typhimurium [10] = test: Genotoxicity in Salmonella typhimurium TA98 assessed as increase in number of revertants at 0.625 mg/ml in absence of aroclor-1254-induced Sprague-Dawley rat liver S9 fraction by Ames-MPF assay relative to control; assay type: toxicity, organism-based; conditions: salmonella enterica subsp. enterica serovar typhimurium; how it was run: as §1
Salmonella typhimurium [11] = test: Genotoxicity in Salmonella typhimurium TA100 assessed as increase in number of revertants at 0.156 mg/ml in presence of aroclor-1254-induced Sprague-Dawley rat liver S9 fraction by Ames-MPF assay relative to control; assay type: toxicity, organism-based; conditions: salmonella enterica subsp. enterica serovar typhimurium; how it was run: as §1
Salmonella typhimurium [12] = test: Genotoxicity in Salmonella typhimurium TA98 assessed as increase in number of revertants at 2.5 mg/ml in presence of aroclor-1254-induced Sprague-Dawley rat liver S9 fraction by Ames-MPF assay relative to control; assay type: toxicity, organism-based; conditions: salmonella enterica subsp. enterica serovar typhimurium; how it was run: as §1
Salmonella typhimurium [13] = test: Genotoxicity in Salmonella typhimurium TA100 assessed as increase in number of revertants at 1.25 mg/ml in absence of aroclor-1254-induced Sprague-Dawley rat liver S9 fraction by Ames-MPF assay relative to control; assay type: toxicity, organism-based; conditions: salmonella enterica subsp. enterica serovar typhimurium; how it was run: as §1
Salmonella typhimurium [14] = test: Genotoxicity in Salmonella typhimurium TA98 assessed as increase in number of revertants at 0.3125 mg/ml in presence of aroclor-1254-induced Sprague-Dawley rat liver S9 fraction by Ames-MPF assay relative to control; assay type: toxicity, organism-based; conditions: salmonella enterica subsp. enterica serovar typhimurium; how it was run: as §1
Salmonella typhimurium [15] = test: Genotoxicity in Salmonella typhimurium TA98 assessed as increase in number of revertants at 0.156 mg/ml in absence of aroclor-1254-induced Sprague-Dawley rat liver S9 fraction by Ames-MPF assay relative to control; assay type: toxicity, organism-based; conditions: salmonella enterica subsp. enterica serovar typhimurium; how it was run: as §1
Salmonella typhimurium [16] = test: Genotoxicity in Salmonella typhimurium TA100 assessed as increase in number of revertants at 0.3125 mg/ml in presence of aroclor-1254-induced Sprague-Dawley rat liver S9 fraction by Ames-MPF assay relative to control; assay type: toxicity, organism-based; conditions: salmonella enterica subsp. enterica serovar typhimurium; how it was run: as §1
Acetylcholinesterase [17] = molecular target: T1, Acetylcholinesterase; test: Mixed-type inhibition of electric eel AChE preincubated for 15 mins followed by acetylthiocholine iodide substrate addition measured for 5 mins by Lineweaver-Burk plot analysis
How it was run: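 Substrate-velocity curves recorded with and without inhibitor, with initial velocities measured at acetylthiocholine (ATC) concentrations from 600 µM down to 18.75 µM. Data analysed as 1/V plots. Ki taken as the x-axis intercept of a secondary plot of 1/V versus inhibitor concentration.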

Salmonella typhimurium [18] = test: Genotoxicity in Salmonella typhimurium TA98 assessed as increase in number of revertants at 1.25 mg/ml in presence of aroclor-1254-induced Sprague-Dawley rat liver S9 fraction by Ames-MPF assay relative to control; assay type: toxicity, organism-based; conditions: salmonella enterica subsp. enterica serovar typhimurium; how it was run: as §1
[19] = molecular target: Acetylcholinesterase (Electrophorus electricus) (UniProt O42275); test: Inhibition of electric eel AChE at 10^-3 M preincubated for 15 mins followed by acetylthiocholine iodide substrate addition measured for 5 mins by Ellman's spectrophotometric method relative to control
[20] = molecular target: Acetylcholinesterase (Electrophorus electricus) (UniProt O42275); test: Inhibition of electric eel AChE at 10^-7 M preincubated for 15 mins followed by acetylthiocholine iodide substrate addition measured for 5 mins by Ellman's spectrophotometric method relative to control
Salmonella typhimurium [21] = test: Genotoxicity in Salmonella typhimurium TA98 assessed as increase in number of revertants at 5 mg/ml in presence of aroclor-1254-induced Sprague-Dawley rat liver S9 fraction by Ames-MPF assay relative to control; assay type: toxicity, organism-based; conditions: salmonella enterica subsp. enterica serovar typhimurium; how it was run: as §1
[22] = molecular target: Acetylcholinesterase (Electrophorus electricus) (UniProt O42275); test: Inhibition of electric eel AChE at 10^-4 M preincubated for 15 mins followed by acetylthiocholine iodide substrate addition measured for 5 mins by Ellman's spectrophotometric method relative to control
Salmonella typhimurium [23] = test: Genotoxicity in Salmonella typhimurium TA98 assessed as increase in number of revertants at 0.156 mg/ml in presence of aroclor-1254-induced Sprague-Dawley rat liver S9 fraction by Ames-MPF assay relative to control; assay type: toxicity, organism-based; conditions: salmonella enterica subsp. enterica serovar typhimurium; how it was run: as §1
Salmonella typhimurium [24] = test: Genotoxicity in Salmonella typhimurium TA100 assessed as increase in number of revertants at 2.5 mg/ml in presence of aroclor-1254-induced Sprague-Dawley rat liver S9 fraction by Ames-MPF assay relative to control; assay type: toxicity, organism-based; conditions: salmonella enterica subsp. enterica serovar typhimurium; how it was run: as §1
Salmonella typhimurium [25] = test: Genotoxicity in Salmonella typhimurium TA100 assessed as increase in number of revertants at 0.625 mg/ml in absence of aroclor-1254-induced Sprague-Dawley rat liver S9 fraction by Ames-MPF assay relative to control; assay type: toxicity, organism-based; conditions: salmonella enterica subsp. enterica serovar typhimurium; how it was run: as §1
Salmonella typhimurium [26] = test: Genotoxicity in Salmonella typhimurium TA100 assessed as increase in number of revertants at 0.3125 mg/ml in absence of aroclor-1254-induced Sprague-Dawley rat liver S9 fraction by Ames-MPF assay relative to control; assay type: toxicity, organism-based; conditions: salmonella enterica subsp. enterica serovar typhimurium; how it was run: as §1
Salmonella typhimurium [27] = test: Genotoxicity in Salmonella typhimurium TA98 assessed as increase in number of revertants at 5 mg/ml in absence of aroclor-1254-induced Sprague-Dawley rat liver S9 fraction by Ames-MPF assay relative to control; assay type: toxicity, organism-based; conditions: salmonella enterica subsp. enterica serovar typhimurium; how it was run: as §1
Salmonella typhimurium [28] = test: Genotoxicity in Salmonella typhimurium TA100 assessed as increase in number of revertants at 2.5 mg/ml in absence of aroclor-1254-induced Sprague-Dawley rat liver S9 fraction by Ames-MPF assay relative to control; assay type: toxicity, organism-based; conditions: salmonella enterica subsp. enterica serovar typhimurium; how it was run: as §1
Salmonella typhimurium [29] = test: Genotoxicity in Salmonella typhimurium TA100 assessed as increase in number of revertants at 5 mg/ml in presence of aroclor-1254-induced Sprague-Dawley rat liver S9 fraction by Ames-MPF assay relative to control; assay type: toxicity, organism-based; conditions: salmonella enterica subsp. enterica serovar typhimurium; how it was run: as §1
Salmonella typhimurium [30] = test: Genotoxicity in Salmonella typhimurium TA100 assessed as increase in number of revertants at 1.25 mg/ml in presence of aroclor-1254-induced Sprague-Dawley rat liver S9 fraction by Ames-MPF assay relative to control; assay type: toxicity, organism-based; conditions: salmonella enterica subsp. enterica serovar typhimurium; how it was run: as §1
Salmonella typhimurium [31] = test: Genotoxicity in Salmonella typhimurium TA98 assessed as increase in number of revertants at 1.25 mg/ml in absence of aroclor-1254-induced Sprague-Dawley rat liver S9 fraction by Ames-MPF assay relative to control; assay type: toxicity, organism-based; conditions: salmonella enterica subsp. enterica serovar typhimurium; how it was run: as §1

Acetylcholinesterase (Electrophorus electricus), sequence (O42275 24-633 limits assumed): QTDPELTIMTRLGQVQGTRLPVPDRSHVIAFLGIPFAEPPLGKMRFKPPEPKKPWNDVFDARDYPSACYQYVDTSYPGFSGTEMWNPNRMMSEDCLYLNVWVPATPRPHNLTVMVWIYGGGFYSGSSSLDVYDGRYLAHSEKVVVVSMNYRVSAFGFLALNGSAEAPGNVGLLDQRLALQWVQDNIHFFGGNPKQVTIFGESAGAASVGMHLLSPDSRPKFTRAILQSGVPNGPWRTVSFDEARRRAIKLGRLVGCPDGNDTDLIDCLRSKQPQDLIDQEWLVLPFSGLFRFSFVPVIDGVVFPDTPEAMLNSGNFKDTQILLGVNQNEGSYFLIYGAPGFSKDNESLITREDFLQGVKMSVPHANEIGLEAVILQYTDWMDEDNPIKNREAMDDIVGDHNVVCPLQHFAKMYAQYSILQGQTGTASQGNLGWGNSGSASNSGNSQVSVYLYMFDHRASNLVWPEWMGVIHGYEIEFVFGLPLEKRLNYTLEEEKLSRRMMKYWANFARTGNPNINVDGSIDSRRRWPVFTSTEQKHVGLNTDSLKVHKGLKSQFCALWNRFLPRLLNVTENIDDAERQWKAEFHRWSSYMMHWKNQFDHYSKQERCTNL

SMILES: COc1ccc(CN2CCN(CC(=O)Nc3nc4cc(OC)c(OC)cc4s3)CC2)cc1
- inhibition [1]: > 50%
- IC50 (Acetylcholinesterase [2]): 252 nM

SMILES: COc1cc2c(cc1OC)C(=O)C(CC1CCN(Cc3ccccc3)CC1)C2 (configuration not stated) [DONEPEZIL]
- IC50 at 24 h ([3]; nih3t3): 316000 nM

SMILES: COc1cc2nc(NC(=O)CN3CCN(Cc4ccc(C(F)(F)F)cc4)CC3)sc2cc1OC
- inhibition [1]: > 50%
- IC50 (Acetylcholinesterase [2]): 198 nM

SMILES: COc1cc2nc(NC(=O)CN3CCN(CCCN(C)C)CC3)sc2cc1OC
- fold change (FC) (Salmonella typhimurium [4]): 0.79
- fold change (FC) (Salmonella typhimurium [5]): 1.15
- fold change (FC) (Salmonella typhimurium [6]): 0.53
- fold change (FC) (Salmonella typhimurium [7]): 0.56
- fold change (FC) (Salmonella typhimurium [8]): 0.47
- fold change (FC) (Salmonella typhimurium [9]): 0.05
- fold change (FC) (Salmonella typhimurium [10]): 1.04
- fold change (FC) (Salmonella typhimurium [11]): 0.98
- fold change (FC) (Salmonella typhimurium [12]): 1.02
- fold change (FC) (Salmonella typhimurium [13]): 1.32
- fold change (FC) (Salmonella typhimurium [14]): 1.4
- fold change (FC) (Salmonella typhimurium [15]): 0.94
- fold change (FC) (Salmonella typhimurium [16]): 0.6
- Ki (Acetylcholinesterase [17]): 250 nM
- fold change (FC) (Salmonella typhimurium [18]): 0.84
- inhibition [19]: > 95%
- inhibition [20]: > 50%
- fold change (FC) (Salmonella typhimurium [21]): 1.49
- inhibition [22]: 90%
- fold change (FC) (Salmonella typhimurium [23]): 0.28
- fold change (FC) (Salmonella typhimurium [24]): 1.36
- fold change (FC) (Salmonella typhimurium [25]): 0.69
- fold change (FC) (Salmonella typhimurium [26]): 0.9
- fold change (FC) (Salmonella typhimurium [27]): 0.89
- fold change (FC) (Salmonella typhimurium [28]): 0.32
- inhibition [1]: > 50%
- fold change (FC) (Salmonella typhimurium [29]): 1.43
- fold change (FC) (Salmonella typhimurium [30]): 1.36
- fold change (FC) (Salmonella typhimurium [31]): 0.52
- IC50 (Acetylcholinesterase [2]): 57.6 nM
- IC50 at 24 h ([3]; NIH/3T3 cells): 100000 nM

SMILES: COc1ccc2nc(NC(=O)CN3CCN(Cc4ccc(C(F)(F)F)cc4)CC3)sc2c1
- inhibition [1]: > 50%
- IC50 (Acetylcholinesterase [2]): 274 nM

SMILES: COc1cc2nc(NC(=O)CN3CCN(Cc4ccc(Cl)cc4)CC3)sc2cc1OC
- inhibition [1]: > 50%
- IC50 (Acetylcholinesterase [2]): 130 nM

SMILES: COc1ccc(CN2CCN(CC(=O)Nc3nc4ccc(OC)cc4s3)CC2)cc1
- inhibition [1]: > 50%
- IC50 (Acetylcholinesterase [2]): 396 nM
